Screens: PubChem, several laboratories
In the library only some 2.5% were active in any assay of this set; here they are far more common.
MC4R antag cAMP – MC4R antagonists of cAMP signaling, primary screen, cell-based, TR-FRET, antagonist arm of biased-ligand search. Melanocortin receptor 4 (Homo sapiens), P32245. MC4R-expressing cells, MTII-stimulated cAMP, LANCE TR-FRET. inhibition, % at 6.5 µM. actives 0.48% (n = 360,000). AID 540295, 2011;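 active = inhibition above its plate's cutoff, the mean of tested wells on that plate plus 3 SD, cut at about 29% in these data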;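 note: 0% = Melanotan II alone and 100% = Melanotan II plus saturating MCL0020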
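Assay system: human MC4R-expressing U2OS cells; reagent: Melanotan II stimulation of cells; dosing: 6.5 µM single dose; timing: compound 30 min, challenge 1 h, detection 1 h; signal: TR-FRET cAMP assay; replicates: one well per compound, no replicates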
Rev-erbA mod – modulators of Rev-erb alpha DNA binding, primary screen, biochemical, FITC-DNA, fluorescence polarization, uHTS. actives 0.79% (n = 370,000). activity, % at 10 µM. AID 1259318, 2017. Rev-erbα–FITC-DNA binding, 90 min;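 active = activity above about 14%, limit read from the data; passing the limit was not always enough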;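 note: 0% = DMSO wells with 35 nM protein and 100% = DMSO wells with 750 nM protein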
PG9 binder – binders of HIV-1 gp120 antibody PG9, primary screen, biochemical, TR-FRET | HIV-1 gp120 / PG9 antibody interaction | TR-FRET gp120-PG9 antibody binding | inhibition, % at 6.7 µM | actives 0.43% (n = 360,000); in the data active = inhibition above about 8.5%
MC4R barr agon – MC4R agonists recruiting beta-arrestin, primary screen, cell-based, luminescence, agonist arm of biased-ligand search; U2OS MC4R beta-arrestin complementation; percent of melanotan II response, DMSO zero; activation, % at 8.9 µM; actives 0.98% (n = 360,000); AID 540308, 2011;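 active = activation above a per-plate cutoff, the mean activation of sample wells on that plate plus 3 SD, cut at about 8% in these data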
NTR1 ag – agonists of human NTR1, primary screen, imaging, U2OS cells, beta-arrestin-GFP, high content; AID 493036, 2011; NTR1-U2OS beta-arrestin-GFP spot imaging, agonist mode; actives 0.17% (n = 330,000); activation, % at 20 µM;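 active = activation at or above 40% of the spot to cytoplasm intensity ratio, with at least 20 cells analyzed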;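 note: 0% = DMSO without peptide and 100% = 100 nM NTR1 peptide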
Target sequence (P30989 whole entry, looked up): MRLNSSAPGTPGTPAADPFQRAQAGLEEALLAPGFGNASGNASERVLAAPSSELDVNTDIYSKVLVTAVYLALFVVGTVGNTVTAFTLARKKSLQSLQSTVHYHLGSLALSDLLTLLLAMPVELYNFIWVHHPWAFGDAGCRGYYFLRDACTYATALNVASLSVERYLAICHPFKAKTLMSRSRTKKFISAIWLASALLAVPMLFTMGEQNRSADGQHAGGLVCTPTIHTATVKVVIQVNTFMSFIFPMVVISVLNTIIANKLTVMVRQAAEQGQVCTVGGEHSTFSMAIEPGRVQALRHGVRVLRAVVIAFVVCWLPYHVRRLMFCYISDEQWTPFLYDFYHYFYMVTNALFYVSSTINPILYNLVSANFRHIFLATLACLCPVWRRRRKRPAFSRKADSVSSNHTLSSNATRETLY
PG9 binder conf – binders of anti-gp120 antibody PG9, confirmation, biochemical, TR-FRET; shares compounds with PG9 binder; TR-FRET PG9 antibody binding; inhibition, % at 6.7 µM; actives 90% (n = 1,500); in the data active = inhibition above about 9%
PGV04 counter – binders of control antibody PGV04, counter-screen for PG9 antibody binder project, biochemical, TR-FRET, distinct HIV envelope site. shares compounds with PG9 binder. TR-FRET PGV04 antibody-gp120 binding. inhibition, % at 6.7 µM. actives 95% (n = 1,500); in the data active = inhibition above about 9.5%
PG9 bind DR – small-molecule binders of antibody PG9, dose response, biochemical, TR-FRET, HIV-1 gp120 antibody; shares compounds with PG9 binder; TR-FRET PG9 antibody-gp120 binding inhibition; IC50, µM; 95 tested, under 10 active; in the data active = IC50 below about 10 µM
PGV04 binding DR – binders of control antibody PGV04, dose response, counter-screen for PG9 antibody binder project, biochemical, TR-FRET, distinct HIV envelope site | shares compounds with PG9 binder | TR-FRET binding to control antibody PGV04 | IC50, µM | actives 20% (n = 95) | AID 651937, 2012
PG126 DR counter – binders of control antibody PG126, dose response, counter-screen for PG9 antibody binder project, biochemical, TR-FRET, distinct HIV envelope site. IC50, µM. shares compounds with PG9 binder. actives 20% (n = 95). TR-FRET binding to antibody PG126, counterscreen
* = called active by the depositor; i = inactive; x = not tested or not shown. Cut-off read from the data, not from the text of the source, unless noted: active = IC50 below about 9 µM; inactive = the rest.

SMILES	MC4R antag cAMP	Rev-erbA mod	PG9 binder	MC4R barr agon	NTR1 ag	PG9 binder conf	PGV04 counter	others
CCS(=O)(=O)NCCc1cc2c(OC)ccc(OC)c2[nH]c1=O	-3.3	6.8	-1.3	-1.7	0.4	x	x
Cc1cccc(NC(=O)CSc2nnc(-c3n[nH]c4ccccc34)o2)c1	6.0	-0.7	-1.9	-0.8	-0.8	x	x
Cc1sc2nc(CN3CCC(C)CC3)nc(Cl)c2c1C	x	-0.7	-3.1	x	3.0	x	x
CCCCn1c(SCC(=O)c2ccc(OCC)cc2)nc2cc(S(N)(=O)=O)ccc21	3.2	11.5	19.0*	2.4	9.2	22.1*	35.3*
Cc1ccc(CN2CCSc3ccc(C(=O)NCCCN4CCN(C)CC4)cc32)cc1	4.5	-6.7	25.1*	-2.6	-0.3	28.8*	34.4*
CCSc1nnc(NC(=O)CCCOc2ccc(C)cc2)s1	4.7	16.3	21.0*	1.8	1.9	13.2*	48.7*
O=C1NC(=O)/C(=C\c2ccc(OCc3ccccc3)cc2)S1	-6.0	-11.3	-0.2	0.8	1.6	x	x
N#CCS(=O)(=O)c1cccc[n+]1[O-]	x	-1.0	-2.5	x	x	x	x
Cc1cccc(C)c1NC(=O)CSc1cc(C(=O)c2nccn2C)c2ccccc2n1	14.3	-0.7	14.0*	0.7	2.7	40.6*	57.6*
O=C(N=C1N(CC2CC2)CC2(C=C3CCCCC3n3c(=O)n(-c4ccccc4)c(=O)n32)N1C(=O)OCc1ccccc1)c1ccccc1 (stereo not drawn)	x	6.0	x	x	x	x	x
S=c1nc(Cc2ccccc2)[nH]c2ccccc12	9.0	13.7	25.1*	0.8	1.5	15.5*	12.8*	PG9 bind DR=>67;PGV04 binding DR=i;PG126 DR counter=i
O=C(Nc1ccc2ccccc2c1)c1ccc(Cl)cc1	11.4	3.5	10.1*	3.9	-0.1	12.8*	17.6*
COc1cccc(C2C(C(=O)c3ccc(C)o3)=C(O)C(=O)N2CCN2CCOCC2)c1 (stereo not drawn)	14.3	1.6	9.0*	-1.9	1.6	21.3*	25.2*
Cc1nc(=O)c(-c2ccccc2)c(C)n1-c1ccc(O)cc1	-1.0	-1.1	0.0	-1.9	-1.0	x	x
N#Cc1cccc(NC(=O)CSc2nnc(-c3n[nH]c4ccccc34)o2)c1	3.1	-5.0	9.4*	-1.8	1.2	8.2	10.3*
O=C(Nc1ccc2c(c1)C(=O)NC2=O)c1cccc(Cl)c1	11.4	16.5	17.2*	3.7	2.2	28.1*	46.9*
COc1ccc(-c2nnc(SCc3nc4ccccc4c(=O)[nH]3)o2)cc1	-15.0	7.1	8.9*	8.2*	1.5	11.6*	14.4*
Cc1ccc(NC(=O)c2cccc3c2-c2ccccc2C3=O)c(C)c1	x	1.1	x	x	x	x	x
Cc1sc2cc3c(c(C(=O)c4ccccc4)[n+]2c1C)-c1cccc2cccc-3c12	x	0.2	-8.3	x	x	x	x
Cc1cc(SCC(=O)NCC2CCCO2)nc2ccccc12 (stereo not drawn)	2.5	7.3	12.3*	-3.6	0.0	17.4*	20.2*
Cc1ccc(NC(=O)C2CCCN(c3nnc(-n4cccc4)s3)C2)cc1C (stereo not drawn)	x	-6.2	x	x	x	x	x
O=C(CC(=O)Nc1cccc(F)c1)Nc1cccc(F)c1	17.5	-3.6	0.4	-1.7	0.8	x	x
CCOc1ccc(C(=O)Nc2ccc3c(c2)C(=O)NC3=O)cc1	8.8	-3.5	-0.8	1.5	2.8	x	x
Cn1c(C(=O)NC2CCCCC2)cc2c(=O)n(C)c3ccccc3c21	9.2	4.6	12.5*	3.3	3.4	15.2*	26.5*
CC(C(=O)NCc1ccco1)n1nc(-c2ccccc2)c2cc(Cl)ccc21 (stereo not drawn)	3.6	11.8	9.9*	2.4	10.9	14.2*	21.7*
SMILES	MC4R antag cAMP	Rev-erbA mod	PG9 binder	MC4R barr agon	NTR1 ag	PG9 binder conf	PGV04 counter	others
Cc1cc(C)nc(SCC(=O)N2CCCCC2)n1	-0.5	5.7	1.1	-0.3	0.9	x	x
O=C(Nc1ccccc1N1CCCCC1)c1ccc(Cl)cc1	17.1	-3.9	3.5	0.7	2.9	x	x
Cc1c(N2C(=O)C(=O)/C(=C(/O)c3ccc(Br)cc3)C2c2cccnc2)c(=O)n(-c2ccccc2)n1C (stereo not drawn)	28.0	3.7	22.4*	-1.6	-1.3	30.7*	38.4*
Nc1[nH]c(C(=O)c2ccccc2)c(-c2ccc(Cl)cc2Cl)c1C(=O)NCCC1=CCCCC1	x	-8.2	x	x	x	x	x
CSc1nc(SC(C)C(=O)O)c2c3c(sc2n1)COC(C)(C)C3 (stereo not drawn)	22.2	1.1	9.0*	-2.0	6.4	21.5*	30.4*
N#Cc1ccc(C(=O)Oc2coc(CSc3ncccn3)cc2=O)cc1	x	-0.4	x	x	x	x	x
C[C@@H]1CN(c2ccc(N3CCNC[C@@H]3C)cc2C#N)CCN1Cc1ccccc1	x	-1.4	-2.6	x	x	x	x
Cc1ccc(CNC(=O)c2cc3c(s2)CN(Cc2ccccc2)C3)cc1	3.2	11.6	17.9*	3.6	-0.7	19.6*	21.4*
O=C(CNC(=O)c1ccc(Br)cc1)c1ccc(Br)cc1	0.7	-4.2	11.2*	-0.2	3.0	17.9*	25.6*
CCCCOc1ccc(C(=O)Nc2ccc3c(c2)C(=O)NC3=O)cc1	9.0	-10.1	20.9*	0.1	5.5	6.5	11.4*
CCn1c(C(=O)NC2CCC(C)CC2)cc2sccc21 (stereo not drawn)	-5.3	1.5	11.0*	2.5	-2.8	4.5	8.3
